Data on 72 compounds can be found in ChEMBL document CHEMBL1151859, “Structure-activity relationship studies of a novel series of anthrax lethal factor inhibitors” (Bioorg Med Chem, 2009).

Structures are written as SMILES. pIC50, pKi: −log10 of the molar value. Calls of active or inactive are those of the source. No cut-off for these calls is given here. Bounds are passed on as bounds.

Chain of Matrix metalloproteinase-9 (Homo sapiens) (P14780 whole entry): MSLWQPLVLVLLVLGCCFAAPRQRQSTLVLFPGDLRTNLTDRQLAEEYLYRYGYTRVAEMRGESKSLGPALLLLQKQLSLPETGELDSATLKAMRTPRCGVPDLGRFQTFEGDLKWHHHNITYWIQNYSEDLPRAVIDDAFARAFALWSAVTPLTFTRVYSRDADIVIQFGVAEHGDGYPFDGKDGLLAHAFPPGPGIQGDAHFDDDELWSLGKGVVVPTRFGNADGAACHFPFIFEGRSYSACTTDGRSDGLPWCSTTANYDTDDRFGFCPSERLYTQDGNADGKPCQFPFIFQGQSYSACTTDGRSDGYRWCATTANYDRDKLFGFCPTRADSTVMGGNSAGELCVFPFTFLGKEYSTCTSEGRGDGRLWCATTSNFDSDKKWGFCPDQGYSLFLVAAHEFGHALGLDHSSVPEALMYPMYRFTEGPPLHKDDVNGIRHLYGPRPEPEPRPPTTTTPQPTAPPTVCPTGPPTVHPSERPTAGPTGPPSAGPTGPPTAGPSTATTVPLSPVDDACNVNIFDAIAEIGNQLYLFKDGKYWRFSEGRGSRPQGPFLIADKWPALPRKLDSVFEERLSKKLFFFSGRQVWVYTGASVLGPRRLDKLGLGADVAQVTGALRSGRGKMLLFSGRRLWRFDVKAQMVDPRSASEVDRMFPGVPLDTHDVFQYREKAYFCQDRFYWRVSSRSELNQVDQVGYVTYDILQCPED

In the first assay the target is 72 kDa type IV collagenase (Homo sapiens) (UniProt P08253). Nature of the assay: Inhibition of human MMP2 up to 100 uM by fluorescence peptide cleavage assay. An outline of the steps: (§1)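 Pro-MMP-2 or pro-MMP-9 activated with 1 mM APMA (20 min or 2 h, respectively), then used at 10 μg/mL with 5-FAM/QXL520 peptide substrate in kit assay buffer.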
Chain of 72 kDa type IV collagenase (Homo sapiens) (P08253 110-660 limits assumed): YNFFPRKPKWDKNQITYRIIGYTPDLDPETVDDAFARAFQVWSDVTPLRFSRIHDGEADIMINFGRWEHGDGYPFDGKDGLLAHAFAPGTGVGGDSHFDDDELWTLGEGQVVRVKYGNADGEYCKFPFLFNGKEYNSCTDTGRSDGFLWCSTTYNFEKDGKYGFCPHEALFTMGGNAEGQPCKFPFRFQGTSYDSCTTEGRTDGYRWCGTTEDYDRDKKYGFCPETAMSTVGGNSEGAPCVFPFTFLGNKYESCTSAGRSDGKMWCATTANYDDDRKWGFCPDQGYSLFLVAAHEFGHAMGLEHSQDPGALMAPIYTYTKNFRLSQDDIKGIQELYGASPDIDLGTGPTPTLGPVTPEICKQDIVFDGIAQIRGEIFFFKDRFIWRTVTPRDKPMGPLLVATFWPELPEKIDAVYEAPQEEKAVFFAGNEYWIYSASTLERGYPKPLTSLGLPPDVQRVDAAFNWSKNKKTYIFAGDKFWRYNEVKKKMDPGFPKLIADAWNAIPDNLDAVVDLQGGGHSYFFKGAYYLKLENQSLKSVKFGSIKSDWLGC
On to `O=S(=O)(Nc1cccs1)c1ccc(-c2ccc(Cl)cc2)cc1`, for which the outcome was inactive.
With `O=S(=O)(Nc1cccc(C(F)(F)F)c1)c1cccs1`, the result was inactive.
Consider `O=S(=O)(Nc1ccccc1)c1cccs1`, for which the result was inactive.
Consider `Cc1ccc(NS(=O)(=O)c2cccs2)cc1Cl`, for which the outcome was inactive.
With `Cc1ccc(NS(=O)(=O)c2cccs2)cc1C(F)(F)F`, the result was inactive.
`COc1ccc(-c2ccc(S(=O)(=O)Nc3cccs3)cc2)cc1`: the result was inactive.
Regarding `Cc1ccc(S(=O)(=O)Nc2cccs2)cc1Cl`, the result was inactive.

A further assay deals with T1, Lethal factor (Bacillus anthracis, UniProt P15917).
T1 sequence (P15917 whole entry): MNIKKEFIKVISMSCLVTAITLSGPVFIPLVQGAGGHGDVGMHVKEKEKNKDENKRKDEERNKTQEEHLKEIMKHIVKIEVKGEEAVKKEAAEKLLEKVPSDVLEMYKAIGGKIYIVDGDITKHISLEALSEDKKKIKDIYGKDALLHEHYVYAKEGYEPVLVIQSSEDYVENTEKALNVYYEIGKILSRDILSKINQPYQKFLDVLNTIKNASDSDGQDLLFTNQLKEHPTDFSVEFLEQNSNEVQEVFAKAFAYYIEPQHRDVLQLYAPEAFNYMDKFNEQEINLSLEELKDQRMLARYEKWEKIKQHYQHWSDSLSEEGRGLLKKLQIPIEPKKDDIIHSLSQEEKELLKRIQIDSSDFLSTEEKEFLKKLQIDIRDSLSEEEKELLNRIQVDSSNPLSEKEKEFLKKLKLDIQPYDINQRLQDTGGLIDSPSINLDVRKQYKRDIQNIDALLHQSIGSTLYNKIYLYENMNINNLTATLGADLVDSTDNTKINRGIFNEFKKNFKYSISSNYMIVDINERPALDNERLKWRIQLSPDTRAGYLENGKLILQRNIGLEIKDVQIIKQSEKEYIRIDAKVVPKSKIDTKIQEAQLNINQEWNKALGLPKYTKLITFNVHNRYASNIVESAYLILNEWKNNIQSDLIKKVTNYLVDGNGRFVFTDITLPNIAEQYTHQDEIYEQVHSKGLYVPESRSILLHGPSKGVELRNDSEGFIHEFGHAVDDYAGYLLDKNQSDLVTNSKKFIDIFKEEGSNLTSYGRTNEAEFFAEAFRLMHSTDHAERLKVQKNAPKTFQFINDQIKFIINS
Kind of assay: Inhibition of Bacillus anthracis lethal factor assessed as cleavage of MAPKK by fluorescence peptide cleavage assay.
Regarding `O=S(=O)(Nc1cccs1)c1ccc(-c2ccc(Cl)cc2)cc1`, the pIC50 (as a rule, the negative decadic logarithm of the IC50, by convention in mol/L) was less than 4.30.
On to `O=S(=O)(Nc1cccc(C(F)(F)F)c1)c1cccs1`, for which the pIC50 is less than 4.00.
Take `O=S(=O)(Nc1ccccc1)c1cccs1`: the pIC50 is less than 4.00.
With `Cc1ccc(NS(=O)(=O)c2cccs2)cc1Cl`, the pIC50 is less than 4.00.
`Cc1csc(NS(=O)(=O)c2ccc(-c3ccccc3)cc2)c1-c1nc2ccccc2s1`: the pIC50 was 4.77.
For `COc1ccc(-c2ccc(S(=O)(=O)Nc3sccc3-c3nc4ccccc4s3)cc2)cc1OC`, the pIC50 is 5.05.
As for `Cc1ccc(NS(=O)(=O)c2cccs2)cc1C(F)(F)F`, the negative-log IC50 (pIC50) was less than 4.00.
The same measure, in the same setting: then `O=S(=O)(Nc1sccc1-c1nc2ccccc2s1)c1ccc(-c2ccc(Cl)c(Cl)c2)cc1`, with 5.14; and `O=S(=O)(Nc1sccc1-c1nc2ccccc2s1)c1ccc(Br)c(Cl)c1`, with 5.35.
`Cc1ccc(-c2ccc(S(=O)(=O)Nc3sccc3-c3nc4ccccc4s3)cc2)cc1`: the pIC50 was 4.55.
Consider `Cc1csc(NS(=O)(=O)c2cccc(Cl)c2)c1-c1nc2ccccc2s1`, for which the pIC50 is less than 4.00.
On the same count and under the same terms, then `Cc1ccc(S(=O)(=O)Nc2scc(C)c2-c2nc3ccccc3s2)cc1F`, with 4.46; and `Cc1csc(NS(=O)(=O)c2ccc(F)cc2)c1-c1nc2ccccc2s1`, with less than 4.00; and `Cc1csc(NS(=O)(=O)c2ccc(Cl)c(C(F)(F)F)c2)c1-c1nc2ccccc2s1`, with 4.96.
In the case of `Cc1csc(NS(=O)(=O)c2ccc(OC(F)(F)F)cc2)c1-c1nc2ccccc2s1`, the pIC50 is 4.74.
In the case of `O=S(=O)(Nc1sccc1-c1nc2ccccc2s1)c1ccc(C(F)(F)F)cc1`, the pIC50 is 4.96.
On the same count and under the same terms, for `CN1CCOc2cc(S(=O)(=O)Nc3sccc3-c3nc4ccccc4s3)cnc21` the value was 4.57.
On to `N#C/C(=C\c1ccc([N+](=O)[O-])s1)C(=O)c1ccco1`, for which the pIC50 was 4.72 and the pKi (usually the negative decadic logarithm of the Ki, by convention in mol/L) was 5.18.
Take `O=S(=O)(Nc1sccc1-c1nc2ccccc2s1)c1ccccc1`: the pIC50 was 4.41.
On the same count and under the same terms, for `COc1ccc(-c2ccc(S(=O)(=O)Nc3cccs3)cc2)cc1` the value was less than 4.30; for `Cc1ccc(S(=O)(=O)Nc2nc3ccccc3s2)cc1Cl`, 4.55.
Take `COc1ccc(S(=O)(=O)Nc2sccc2-c2nc3ccccc3s2)cc1`: the negative-log IC50 (pIC50) was 4.74.
Consider `COc1ccccc1Oc1ccc(S(=O)(=O)Nc2sccc2-c2nc3ccccc3s2)cc1`, for which the pIC50 is less than 4.30.
As for `Cc1csc(NS(=O)(=O)c2cccc(C(F)(F)F)c2)c1-c1nc2ccccc2s1`, the pIC50 was 5.03.
For `Cc1csc(NS(=O)(=O)c2ccc(F)c(Cl)c2)c1-c1nc2ccccc2s1`, the pIC50 was less than 4.00.
Still for that read-out and setting: then `CC(=O)Nc1ccc(S(=O)(=O)Nc2scc(C)c2-c2nc3ccccc3s2)cc1`, with 4.85; and `Cc1csc(NS(=O)(=O)c2ccc(-c3ccc(Cl)cc3)cc2)c1-c1nc2ccccc2s1`, with 4.92.
In the case of `O=S(=O)(Nc1sccc1-c1nc2ccccc2s1)c1ccc(OC(F)(F)F)cc1`, the pIC50 was 5.02.
Consider `COc1ccc(S(=O)(=O)Nc2scc(C)c2-c2nc3ccccc3s2)cc1OC`, for which the pIC50 is 4.47.
As to `O=S(=O)(Nc1sccc1-c1nc2ccccc2s1)c1ccc(Cl)c(C(F)(F)F)c1`, the pIC50 is 5.00.
For the compound `O=S(=O)(Nc1sccc1-c1nc2ccccc2s1)c1ccc(-c2ccc(OC(F)(F)F)cc2)cc1`, the pIC50 was 5.41.
For `COc1ccc(-c2ccc(S(=O)(=O)Nc3oncc3-c3nc4ccccc4s3)cc2)cc1`, the pIC50 is less than 4.00.
As for `Cc1nccc(-c2cccc(S(=O)(=O)Nc3sccc3-c3nc4ccccc4s3)c2)n1`, the pIC50 is 4.92.
With `O=S(=O)(Nc1sccc1-c1nc2ccccc2s1)c1ccc(Br)cc1`, the pIC50 is 5.10.
Take `Cc1ccc(S(=O)(=O)Nc2scc(C)c2-c2nc3ccccc3s2)cc1[N+](=O)[O-]`: the pIC50 is 4.32.
Take `Cc1ccc(S(=O)(=O)Nc2sccc2-c2nc3ccccc3s2)cc1`: the pIC50 is 4.89.
Consider `Cc1c(S(=O)(=O)Nc2sccc2-c2nc3ccccc3s2)cnn1-c1ccccc1`, for which the pIC50 is less than 4.30.
On the same count and under the same terms, for `O=S(=O)(Nc1sccc1-c1nc2ccccc2s1)c1ccc2ccccc2c1` the value was 5.10; for `O=S(=O)(NCCc1nc2ccccc2s1)c1ccc(-c2ccc(Cl)cc2)cc1`, less than 4.30.
`Cc1csc(N(S(=O)(=O)c2ccc(F)cc2)S(=O)(=O)c2ccc(F)cc2)c1-c1nc2ccccc2s1`: the pIC50 is less than 4.00.
Turning to `O=S(=O)(Nc1sccc1-c1nc2ccccc2s1)c1cccc(C(F)(F)F)c1`, the pIC50 is 4.80.
Take `O=S(=O)(Nc1sccc1-c1nc2ccccc2s1)c1ccc(Cl)cc1F`: the pIC50 was 4.74.
`COc1ccc(-c2ccc(S(=O)(=O)NCCc3nc4ccccc4s3)cc2)cc1`: the pIC50 is less than 4.30.
With `Cc1ccc(S(=O)(=O)Nc2cccs2)cc1Cl`, the pIC50 is less than 4.30.
Regarding `O=S(=O)(Nc1sccc1-c1nc2ccccc2s1)c1cccc(-c2ccccc2)c1`, the pIC50 is 4.89.
Take `COc1ccc(-c2cccc(S(=O)(=O)Nc3scc(C)c3-c3nc4ccccc4s3)c2)cc1`: the pIC50 is 4.80.
`Cc1ccc(S(=O)(=O)Nc2sccc2-c2nc3ccccc3s2)cc1[N+](=O)[O-]`: the pIC50 was 5.00.
For `Cc1csc(NS(=O)(=O)c2ccc(C(C)(C)C)cc2)c1-c1nc2ccccc2s1`, the pIC50 was less than 4.00.
Regarding `Cc1csc(NS(=O)(=O)c2ccc(Cl)cc2)c1-c1nc2ccccc2s1`, the pIC50 is 4.82 and the pKi is 5.11.
In the case of `O=S(=O)(Nc1sccc1-c1nc2ccccc2s1)c1ccco1`, the pIC50 is less than 4.30.
On to `O=S(=O)(Nc1sccc1-c1nc2ccccc2s1)c1ccc(Oc2ccccc2)nc1`, for which the pIC50 is 4.37.
For `Cc1cc(S(=O)(=O)Nc2sccc2-c2nc3ccccc3s2)ccc1F`, the pIC50 was 4.92.
On the same count and under the same terms, then `O=S(=O)(Nc1sccc1-c1nc2ccccc2s1)c1ccc2nonc2c1`, with 4.52.
Still for that read-out and setting: for `O=S(=O)(Nc1nc2ccccc2s1)c1ccc(-c2ccc(Cl)cc2)cc1` the value was less than 4.30; for `O=S(=O)(Nc1sccc1-c1nc2ccccc2s1)c1ccc(F)c(Cl)c1`, 4.89.
With `Cc1cc(C)n(-c2ccc(S(=O)(=O)Nc3sccc3-c3nc4ccccc4s3)cc2)n1`, the pIC50 was 4.96.
On to `CC(C)(C)c1ccc(S(=O)(=O)Nc2sccc2-c2nc3ccccc3s2)cc1`, for which the pIC50 is 4.89.
Consider `O=S(=O)(Nc1sccc1-c1nc2ccccc2s1)c1ccc(-c2cnco2)cc1`, for which the pIC50 was 4.89.
Same read-out and setting: for `Cc1csc(NS(=O)(=O)c2ccccc2C(F)(F)F)c1-c1nc2ccccc2s1` the value was less than 4.00.
On to `O=S(=O)(Nc1oncc1-c1nc2ccccc2s1)c1ccc(-c2ccc(Cl)cc2)cc1`, for which the pIC50 was less than 4.00.
In the case of `CS(=O)(=O)CS(=O)(=O)Nc1sccc1-c1nc2ccccc2s1`, the pIC50 was 4.72.
Still for that read-out and setting: for `Cc1csc(NS(=O)(=O)c2cc(Cl)c(Cl)cc2Cl)c1-c1nc2ccccc2s1` the value was 4.82; for `COc1cccc(S(=O)(=O)Nc2scc(C)c2-c2nc3ccccc3s2)c1`, 4.96.
The same measure, in the same setting: then `Cc1csc(NS(=O)(=O)c2cccc(-c3ccc(Cl)cc3)c2)c1-c1nc2ccccc2s1`, with 4.66; and `Cc1csc(N(S(=O)(=O)c2cccc(C(F)(F)F)c2)S(=O)(=O)c2cccc(C(F)(F)F)c2)c1-c1nc2ccccc2s1`, with less than 4.00.
On to `O=S(=O)(Nc1sccc1-c1nc2ccccc2s1)c1ccc(-c2ccno2)s1`, for which the pIC50 was 4.72.
For the compound `Cc1csc(NS(=O)(=O)c2ccc(Cl)cc2F)c1-c1nc2ccccc2s1`, the pIC50 is 4.72.
Turning to `Cc1c(S(=O)(=O)Nc2sccc2-c2nc3ccccc3s2)sc2ccccc12`, the pIC50 was 5.00.
With `COc1ccc(S(=O)(=O)Nc2scc(C)c2-c2nc3ccccc3s2)cc1`, the pIC50 is 4.34.
The same measure, in the same setting: then `O=S(=O)(Nc1sccc1-c1nc2ccccc2s1)c1ccc(F)cc1`, with 4.80; and `O=S(=O)(Nc1sccc1-c1nc2ccccc2s1)c1ccc(Cl)c(Cl)c1`, with 5.05.
Turning to `COc1ccc(-c2ccc(S(=O)(=O)Nc3sccc3-c3nc4ccccc4s3)cc2Cl)cc1`, the pIC50 was 5.52.

A further assay concerns the target Matrix metalloproteinase-9 (Homo sapiens) (UniProt P14780). Nature of the assay: Inhibition of human MMP9 up to 100 uM by fluorescence peptide cleavage assay. An outline of the steps:
as §1
Turning to `O=S(=O)(Nc1cccs1)c1ccc(-c2ccc(Cl)cc2)cc1`, the outcome was inactive.
On the same count and under the same terms, then `O=S(=O)(Nc1cccc(C(F)(F)F)c1)c1cccs1`, with “inactive”.
For `O=S(=O)(Nc1ccccc1)c1cccs1`, the result was inactive.
In the case of `Cc1ccc(NS(=O)(=O)c2cccs2)cc1Cl`, the outcome was inactive.
As for `Cc1ccc(NS(=O)(=O)c2cccs2)cc1C(F)(F)F`, the result was inactive.
Take `COc1ccc(-c2ccc(S(=O)(=O)Nc3cccs3)cc2)cc1`: the result was inactive.
Still for that read-out and setting: for `Cc1ccc(S(=O)(=O)Nc2cccs2)cc1Cl` the value was “inactive”.
